Laboratory results: ChEMBL document CHEMBL4020842, “Discovery of N1-(4-((7-Cyclopentyl-6-(dimethylcarbamoyl)-7 H-pyrrolo[2,3- d]pyrimidin-2-yl)amino)phenyl)- N8-hydroxyoctanediamide as a Novel Inhibitor Targeting Cyclin-dependent Kinase 4/9 (CDK4/9) and Histone Deacetlyase1 (HDAC1) against Malignant Cancer” (J Med Chem, 2018)
Blank lines part the entries; values can stand above or below the compound they belong to. Active and inactive are the calls of the source. No cut-off for these calls is given here.

How the values were obtained:
CDK4/Cyclin D3 = CDK4/Cyclin D3 (Homo sapiens, UniProt P11802); experiment: Inhibition of recombinant human full length N-terminal GST-tagged CDK4/Cyclin-D3 co-expressed in baculovirus infected sf21 cells using Rb substrate in presence of [gamma33P]ATP after 10 mins by scintillation counting method
Histone deacetylase 1 [1] = biological target: T1, Histone deacetylase 1 (Homo sapiens, UniProt Q13547); experiment: Potency index, ratio of vorinostat IC50 to compound IC50 for HDAC1 (unknown origin)
Histone deacetylase 1 [2] = biological target: T1, Histone deacetylase 1; experiment: Inhibition of HDAC1 (unknown origin)
T47D [3] = experiment: Induction of apoptosis in human T47D cells assessed as necrotic cells at 10 uM after 48 hrs by annexin V-FITC/propidium iodide staining based flow cytometry (reference value: 0.8%); assay type: functional
HepG2 [4] = experiment: Induction of apoptosis in human HepG2 cells assessed as late apoptotic cells at 10 uM after 48 hrs by annexin V-FITC/propidium iodide staining based flow cytometry (reference value: 0.64%); assay type: functional
Hep 3B2 [5] = experiment: Induction of apoptosis in human Hep3B cells assessed as live cells at 10 uM after 48 hrs by annexin V-FITC/propidium iodide staining based flow cytometry (reference value: 97.9%); assay type: functional
HepG2 [6] = experiment: Induction of apoptosis in human HepG2 cells assessed as necrotic cells at 10 uM after 48 hrs by annexin V-FITC/propidium iodide staining based flow cytometry (reference value: 2.32%); assay type: functional
A549 [7] = experiment: Induction of apoptosis in human A549 cells assessed as necrotic cells at 10 uM after 48 hrs by annexin V-FITC/propidium iodide staining based flow cytometry (reference value: […]%); assay type: functional
A549 [8] = experiment: Induction of apoptosis in human A549 cells assessed as early apoptotic cells at 10 uM after 48 hrs by annexin V-FITC/propidium iodide staining based flow cytometry (reference value: 0.41%); assay type: functional
T47D [9] = experiment: Induction of apoptosis in human T47D cells assessed as early apoptotic cells at 10 uM after 48 hrs by annexin V-FITC/propidium iodide staining based flow cytometry (reference value: 7.7%); assay type: functional
Hep 3B2 [10] = experiment: Cytotoxicity against human Hep3B cells assessed as reduction in cell viability after 72 hrs by CCK8 assay
Hep 3B2 [11] = experiment: Induction of apoptosis in human Hep3B cells assessed as necrotic cells at 10 uM after 48 hrs by annexin V-FITC/propidium iodide staining based flow cytometry (reference value: 4.97%); assay type: functional
MDA-MB-231 [12] = experiment: Induction of apoptosis in human MDA-MB-231 cells assessed as early apoptotic cells at 10 uM after 48 hrs by annexin V-FITC/propidium iodide staining based flow cytometry (reference value: 0.4%); assay type: functional
NCI-H460 [13] = experiment: Induction of apoptosis in human NCI-H460 cells assessed as early apoptotic cells at 10 uM after 48 hrs by annexin V-FITC/propidium iodide staining based flow cytometry (reference value: 0.11%); assay type: functional
Hep 3B2 [14] = experiment: Induction of apoptosis in human Hep3B cells assessed as late apoptotic cells at 10 uM after 48 hrs by annexin V-FITC/propidium iodide staining based flow cytometry (reference value: 5.25%); assay type: functional
MDA-MB-231 [15] = experiment: Induction of apoptosis in human MDA-MB-231 cells assessed as necrotic cells at 10 uM after 48 hrs by annexin V-FITC/propidium iodide staining based flow cytometry (reference value: […]); assay type: functional
T47D [16] = experiment: Induction of apoptosis in human T47D cells assessed as live cells at 10 uM after 48 hrs by annexin V-FITC/propidium iodide staining based flow cytometry (reference value: 85.3%); assay type: functional
NCI-H460 [17] = experiment: Induction of apoptosis in human NCI-H460 cells assessed as necrotic cells at 10 uM after 48 hrs by annexin V-FITC/propidium iodide staining based flow cytometry (reference value: 1.34%); assay type: functional
A549 [18] = experiment: Induction of apoptosis in human A549 cells assessed as live cells at 10 uM after 48 hrs by annexin V-FITC/propidium iodide staining based flow cytometry (reference value: 92.7%); assay type: functional
HepG2 [19] = experiment: Induction of apoptosis in human HepG2 cells assessed as early apoptotic cells at 10 uM after 48 hrs by annexin V-FITC/propidium iodide staining based flow cytometry (reference value: 0.3%); assay type: functional
MDA-MB-231 [20] = experiment: Induction of apoptosis in human MDA-MB-231 cells assessed as late apoptotic cells at 10 uM after 48 hrs by annexin V-FITC/propidium iodide staining based flow cytometry (reference value: 1.53%); assay type: functional
NCI-H460 [21] = experiment: Induction of apoptosis in human NCI-H460 cells assessed as live cells at 10 uM after 48 hrs by annexin V-FITC/propidium iodide staining based flow cytometry (reference value: 97.3%); assay type: functional
4T1 = experiment: Antitumor activity against mouse Fluc-labeled 4T1 cells implanted in Balb/c mouse assessed as reduction in tumor weight at 130 mg/kg, ip administered daily for 18 days measured after 8 to 25 days; assay type: functional, organism-based
Procedure, shortened: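 Luciferase (Fluc) reporter introduced into 4T1 cells by lentiviral transduction. Cells implanted orthotopically into mammary fat pads of female BALB/c mice aged 6–8 weeks. Once tumours averaged 100 mm3, dosing was daily by IP injection. Bioluminescence imaging was done at days 8 and 25 to reflect viable tumour cell number. Tumour weight was recorded at study end.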

HepG2 [22] = experiment: Induction of apoptosis in human HepG2 cells assessed as live cells at 10 uM after 48 hrs by annexin V-FITC/propidium iodide staining based flow cytometry (reference value: 96.7%); assay type: functional
NCI-H460 [23] = experiment: Induction of apoptosis in human NCI-H460 cells assessed as late apoptotic cells at 10 uM after 48 hrs by annexin V-FITC/propidium iodide staining based flow cytometry (reference value: 1.29%); assay type: functional
A549 [24] = experiment: Induction of apoptosis in human A549 cells assessed as late apoptotic cells at 10 uM after 48 hrs by annexin V-FITC/propidium iodide staining based flow cytometry (reference value: 0.88%); assay type: functional
MDA-MB-231 [25] = experiment: Induction of apoptosis in human MDA-MB-231 cells assessed as live cells at 10 uM after 48 hrs by annexin V-FITC/propidium iodide staining based flow cytometry (reference value: 98.1%); assay type: functional
T47D [26] = experiment: Induction of apoptosis in human T47D cells assessed as late apoptotic cells at 10 uM after 48 hrs by annexin V-FITC/propidium iodide staining based flow cytometry (reference value: 6.16%); assay type: functional

T1 sequence (Q13547 whole entry): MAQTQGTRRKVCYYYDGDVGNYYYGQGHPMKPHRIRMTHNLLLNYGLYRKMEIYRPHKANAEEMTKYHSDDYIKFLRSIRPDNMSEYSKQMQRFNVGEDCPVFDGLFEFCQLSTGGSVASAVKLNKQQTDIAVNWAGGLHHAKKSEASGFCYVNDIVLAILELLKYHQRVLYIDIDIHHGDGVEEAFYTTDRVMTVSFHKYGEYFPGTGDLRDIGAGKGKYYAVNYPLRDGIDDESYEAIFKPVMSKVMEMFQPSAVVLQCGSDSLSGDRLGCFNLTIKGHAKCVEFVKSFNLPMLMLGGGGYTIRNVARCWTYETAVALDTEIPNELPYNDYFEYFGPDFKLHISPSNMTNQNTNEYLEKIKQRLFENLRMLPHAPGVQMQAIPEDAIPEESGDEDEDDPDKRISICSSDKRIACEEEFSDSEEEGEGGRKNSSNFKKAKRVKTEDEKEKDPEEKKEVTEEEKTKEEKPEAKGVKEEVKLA
Chain of CDK4/Cyclin D3 (P11802 whole entry): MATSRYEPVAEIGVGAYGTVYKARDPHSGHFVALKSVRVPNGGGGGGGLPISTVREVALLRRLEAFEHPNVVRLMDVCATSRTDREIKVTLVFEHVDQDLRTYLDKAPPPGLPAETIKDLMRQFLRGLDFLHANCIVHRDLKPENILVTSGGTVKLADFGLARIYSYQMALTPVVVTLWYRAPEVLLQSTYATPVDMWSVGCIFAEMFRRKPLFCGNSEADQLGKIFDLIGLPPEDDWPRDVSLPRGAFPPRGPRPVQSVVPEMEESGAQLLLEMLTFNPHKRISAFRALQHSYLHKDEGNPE
Chain of CDK4/Cyclin D3 (P30281 whole entry, further chain): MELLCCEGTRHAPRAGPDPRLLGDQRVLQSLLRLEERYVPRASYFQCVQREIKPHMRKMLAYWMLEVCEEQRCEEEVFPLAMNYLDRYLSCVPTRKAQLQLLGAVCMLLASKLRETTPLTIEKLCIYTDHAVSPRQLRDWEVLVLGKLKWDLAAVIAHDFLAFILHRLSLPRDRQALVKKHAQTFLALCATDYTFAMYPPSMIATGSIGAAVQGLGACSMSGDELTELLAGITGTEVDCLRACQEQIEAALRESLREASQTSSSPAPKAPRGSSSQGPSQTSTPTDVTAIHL

Structure (SMILES): COC(=O)CCCCCCC(=O)NNc1ncc2cc(C(=O)N(C)C)n(C3CCCC3)c2n1
- IC50 (CDK4/Cyclin D3): > 5000 nM

Structure (SMILES): CN(C)C(=O)c1cc2cnc(Nc3ccccc3NC(=O)CCCCCCC(=O)NO)nc2n1C1CCCC1
- IC50 (CDK4/Cyclin D3): > 5000 nM
- Ratio IC50 (Histone deacetylase 1 [1]): 10 to 100
- IC50 (Histone deacetylase 1 [2]): 37 nM

Structure (SMILES): COC(=O)CCCCCCC(=O)Nc1ccc(Nc2ncc3cc(C(=O)N(C)C)n(C4CCCC4)c3n2)nc1
- IC50 (CDK4/Cyclin D3): 47 nM
- Ratio IC50 (Histone deacetylase 1 [1]): 10 to 100
- IC50 (Histone deacetylase 1 [2]): > 5000 nM

Structure (SMILES): CCCCCCC(=O)Nc1ccc(Nc2ncc3cc(C(=O)N(C)C)n(C4CCCC4)c3n2)cc1
- IC50 (CDK4/Cyclin D3): 27 nM

Structure (SMILES): CN(C)C(=O)c1cc2cnc(Nc3ccc(NC(=O)CCCCCCC(=O)NO)cn3)nc2n1C1CCCC1
- IC50 (CDK4/Cyclin D3): 93 nM
- Ratio IC50 (Histone deacetylase 1 [1]): 10 to 100
- IC50 (Histone deacetylase 1 [2]): 423 nM

Structure (SMILES): CN(C)C(=O)c1cc2cnc(Nc3cccc(NC(=O)CCCCCCC(=O)NO)c3)nc2n1C1CCCC1
- IC50 (CDK4/Cyclin D3): 30 nM
- Ratio IC50 (Histone deacetylase 1 [1]): 10 to 100
- IC50 (Histone deacetylase 1 [2]): 0.84 nM

Structure (SMILES): COC(=O)CCCCCCC(=O)Nc1ccc(Nc2ncc3ncn(C4CCCC4)c3n2)cc1
- IC50 (CDK4/Cyclin D3): > 5000 nM
- Ratio IC50 (Histone deacetylase 1 [1]): 10 to 100
- IC50 (Histone deacetylase 1 [2]): > 5000 nM

Structure (SMILES): COC(=O)CCCCCCC(=O)Nc1ncc2cc(C(=O)N(C)C)n(C3CCCC3)c2n1
- IC50 (CDK4/Cyclin D3): > 5000 nM

Structure (SMILES): O=C(CCCCCCC(=O)Nc1ccccc1)NO [VORINOSTAT]
- Activity (T47D [3]): 4.48%
- Activity (HepG2 [4]): 14%
- Activity (Hep 3B2 [5]): 53.2%
- Activity (HepG2 [6]): 5.69%
- Activity (A549 [7]): 18.1%
- Activity (A549 [8]): 6.41%
- Activity (T47D [9]): 48.6%
- IC50 (Hep 3B2 [10]): 2300 nM
- Activity (Hep 3B2 [11]): 3.43%
- Activity (MDA-MB-231 [12]): 3.74%
- Activity (NCI-H460 [13]): 2.2%
- Activity (Hep 3B2 [14]): 32.8%
- Activity (MDA-MB-231 [15]): 2.72%
- Activity (T47D [16]): 20.4%
- Activity (NCI-H460 [17]): 4.81%
- Activity (A549 [18]): 42.1%
- Activity (HepG2 [19]): 5.43%
- Activity (MDA-MB-231 [20]): 18.7%
- Activity (NCI-H460 [21]): 86.6%
- Activity (4T1): Active
- Activity (HepG2 [22]): 74.9%
- Activity (NCI-H460 [23]): 6.4%
- Activity (A549 [24]): 33.4%
- Activity (MDA-MB-231 [25]): 74.8%
- Activity (T47D [26]): 26.4%

Structure (SMILES): CCCCCCCCC(=O)Nc1ccc(Nc2ncc3cc(C(=O)N(C)C)n(C4CCCC4)c3n2)cc1
- IC50 (CDK4/Cyclin D3): 123 nM

Continued by falling IC50 (CDK4/Cyclin D3), values first:

- IC50 (CDK4/Cyclin D3): 24 nM
Structure (SMILES): COC(=O)CCCCCCCC(=O)Nc1ccc(Nc2ncc3cc(C(=O)N(C)C)n(C4CCCC4)c3n2)cc1

- IC50 (CDK4/Cyclin D3): 18 nM
- Ratio IC50 (Histone deacetylase 1 [1]): 10 to 100
- IC50 (Histone deacetylase 1 [2]): > 5000 nM
Structure (SMILES): CN(C)C(=O)c1cc2cnc(Nc3ccc(NC(=O)CCCCCCC(=O)O)cc3)nc2n1C1CCCC1

- IC50 (CDK4/Cyclin D3): 16 nM
- Ratio IC50 (Histone deacetylase 1 [1]): 10 to 100
- IC50 (Histone deacetylase 1 [2]): > 5000 nM
Structure (SMILES): CN(C)C(=O)CCCCCCC(=O)Nc1ccc(Nc2ncc3cc(C(=O)N(C)C)n(C4CCCC4)c3n2)cc1

- IC50 (CDK4/Cyclin D3): 16 nM
Structure (SMILES): COC(=O)CCCCCCC(=O)Nc1ccc(Nc2ncc3cc(C(=O)N(C)C)n(C4CCCC4)c3n2)cn1

- IC50 (CDK4/Cyclin D3): 11 nM
Structure (SMILES): CN(C)C(=O)c1cc2cnc(Nc3ccc(C(=O)NCCCCC(=O)NO)cc3)nc2n1C1CCCC1

- IC50 (CDK4/Cyclin D3): 10 nM
Structure (SMILES): COC(=O)CCCCCC(=O)Nc1ccc(Nc2ncc3cc(C(=O)N(C)C)n(C4CCCC4)c3n2)cc1

- IC50 (CDK4/Cyclin D3): 10 nM
- Ratio IC50 (Histone deacetylase 1 [1]): 10 to 100
- IC50 (Histone deacetylase 1 [2]): 53 nM
Structure (SMILES): CN(C)C(=O)c1cc2cnc(Nc3ccc(CNC(=O)CCCCCCC(=O)NO)cc3)nc2n1C1CCCC1

- IC50 (CDK4/Cyclin D3): 10 nM
- Ratio IC50 (Histone deacetylase 1 [1]): 10 to 100
- IC50 (Histone deacetylase 1 [2]): > 5000 nM
Structure (SMILES): CCCCCC(=O)Nc1ccc(Nc2ncc3cc(C(=O)N(C)C)n(C4CCCC4)c3n2)cc1

- IC50 (CDK4/Cyclin D3): 8.2 nM
Structure (SMILES): COC(=O)CCCCCCCNC(=O)c1ccc(Nc2ncc3cc(C(=O)N(C)C)n(C4CCCC4)c3n2)cc1

- IC50 (CDK4/Cyclin D3): 7.3 nM
Structure (SMILES): COC(=O)CCCCCNC(=O)c1ccc(Nc2ncc3cc(C(=O)N(C)C)n(C4CCCC4)c3n2)cc1

- IC50 (CDK4/Cyclin D3): 4.8 nM
Structure (SMILES): COC(=O)CCCCC(=O)Nc1ccc(Nc2ncc3cc(C(=O)N(C)C)n(C4CCCC4)c3n2)cc1
